Each structure is given as a SMILES string.

The record followed here is ChEMBL document CHEMBL4840303, “Design, synthesis, biological evaluation and pharmacophore model analysis of novel tetrahydropyrrolo[3,4-c]pyrazol derivatives as potential TRKs inhibitors” (Eur J Med Chem, 2021).

In data set [1] the test system is KM12. The data set is described as follows: Cell cycle arrest in human KM12 cells assessed as accumulation of cells at G2 phase at 250 nM measured after 48 hrs by AnnexinV-FITC/PI staining based flowcytometry method relative to control. It counts as functional.
Data set [2] is described as follows: Stability in human liver microsomes assessed as compound remaining in presence of NADPH at 100 uM measured after 60 mins by LC-MS/MS analysis. It is filed as ADME, Microsome. The conditions noted are these: read-out: Stability. The gist of the method: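 Human liver microsomes diluted to 0.59 mg/mL working solution in 100 mM potassium phosphate, prewarmed 10 min at 37 °C; compound added from a 100 µM working solution. NADPH (in 10 mM MgCl2) added to one plate, buffer instead in no-cofactor control. Incubated at 37 °C, quenched at 5, 15, 30, 45, 60 min, centrifuged, analysed by LC-MS/MS.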
For orientation: Microsomes from liver hold many membrane-bound enzymes, among them those of drug oxidation.

Data set [3] can be described thus: Stability in human plasma assessed as compound remaining incubated for 10 mins by LC-MS/MS analysis. It is filed as ADME, cell-free. The conditions noted are these: read-out: Stability. The essentials:
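Pooled frozen human plasma thawed at 37 °C, centrifuged to remove clots, pH adjusted to 7.4 if required. Spiked to 2 µM final (from 100 µM dosing solution), in duplicate, incubated at 37 °C in a water bath. Sampled at 0, 10, 30, 60 and 120 min, quenched with acetonitrile stop solution containing internal standards, centrifuged, and supernatant analysed by LC-MS/MS for percent remaining.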

Data set [4] addresses Serine/threonine-protein kinase mTOR (Homo sapiens) (UniProt P42345). In words: Inhibition of recombinant GST-tagged human mTOR (1360 to 2549 residues) expressed in baculovirus expression system at 1 uM measured by select screen assay relative to control. The gist of the method:
(§1)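 Single-concentration profiling at 1.0 µM in a 28-kinase SelectScreen panel; percent inhibition reported.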

In data set [5] the test system is KM12. In words: Cell cycle arrest in human KM12 cells assessed as accumulation of cells at G2 phase at 62.5 nM measured after 48 hrs by AnnexinV-FITC/PI staining based flowcytometry method relative to control. It counts as functional.
The target of data set [6] is Serine/threonine-protein kinase B-raf (Homo sapiens) (UniProt P15056). In words: Inhibition of recombinant GST-tagged human full length BRAF expressed in baculovirus expression system at 1 uM measured by select screen assay relative to control. The essentials: as §1
Chain of Serine/threonine-protein kinase B-raf (Homo sapiens) (P15056 whole entry): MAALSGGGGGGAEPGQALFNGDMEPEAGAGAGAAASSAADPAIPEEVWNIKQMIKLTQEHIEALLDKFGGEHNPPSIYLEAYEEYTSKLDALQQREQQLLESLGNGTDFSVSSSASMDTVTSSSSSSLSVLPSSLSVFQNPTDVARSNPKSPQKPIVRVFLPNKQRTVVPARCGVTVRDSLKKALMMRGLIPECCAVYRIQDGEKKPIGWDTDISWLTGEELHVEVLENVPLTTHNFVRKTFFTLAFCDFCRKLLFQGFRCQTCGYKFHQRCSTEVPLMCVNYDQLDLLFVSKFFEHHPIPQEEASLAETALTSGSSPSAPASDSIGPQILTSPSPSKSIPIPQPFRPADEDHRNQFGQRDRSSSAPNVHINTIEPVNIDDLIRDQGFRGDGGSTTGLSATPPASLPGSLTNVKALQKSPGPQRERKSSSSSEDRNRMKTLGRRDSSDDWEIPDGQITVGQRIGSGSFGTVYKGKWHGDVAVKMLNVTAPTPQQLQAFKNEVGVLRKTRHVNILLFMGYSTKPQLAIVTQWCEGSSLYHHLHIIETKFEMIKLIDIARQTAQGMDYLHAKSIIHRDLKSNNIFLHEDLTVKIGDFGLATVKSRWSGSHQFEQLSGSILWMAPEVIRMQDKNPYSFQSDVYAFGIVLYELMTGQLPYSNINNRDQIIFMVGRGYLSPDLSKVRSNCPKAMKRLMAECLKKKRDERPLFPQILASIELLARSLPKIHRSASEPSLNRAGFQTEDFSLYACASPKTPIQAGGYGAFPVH
The subject of data set [7] is KM12. In words: Induction of apoptosis in human KM12 cells assessed as necrotic cells at 500 nM measured after 48 hrs by AnnexinV-FITC/PI staining based flowcytometry assay relative to control. It is filed as functional. The gist of the method: (§2)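 10^5 cells in Annexin V binding buffer stained with FITC-Annexin V and PI for 10 min at room temperature in the dark, diluted with PBS and analysed by flow cytometry (FITC 494/518 nm, PI 535/617 nm).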

Data set [8] relates to KM12. In words: Cell cycle arrest in human KM12 cells assessed as accumulation of cells at less G1 phase at 250 nM measured after 48 hrs by AnnexinV-FITC/PI staining based flowcytometry method relative to control. It counts as functional.
Data set [9] deals with KM12. The data set is described as follows: Induction of apoptosis in human KM12 cells assessed as late apoptotic cells at 500 nM measured after 48 hrs by AnnexinV-FITC/PI staining based flowcytometry assay relative to control. It counts as functional. The gist of the method:
(§3)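 They were detached with trypsin, washed twice in PBS, and 10^5 cells were suspended in Annexin V binding buffer. Cells were stained with FITC-Annexin V and PI for 10 min at room temperature in the dark, diluted with PBS and analysed by flow cytometry.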

Another data set concerns THLE-2. The data set is described as follows: cells. The conditions noted are these: Homo sapiens, THLE-2, 72 h.
Data set [10] has as its system KM12. The data set is described as follows: cells. The conditions noted are these: Homo sapiens, KM12, 72 h.
Data set [11] has as its system KM12. The data set is described as follows: Induction of apoptosis in human KM12 cells assessed as viable cells at 1000 nM measured after 48 hrs by AnnexinV-FITC/PI staining based flowcytometry assay relative to control. It is filed as functional. The conditions noted are these: read-out: Activity. The gist of the method:
as §2

Data set [12] has as its system KM12. In words: Cell cycle arrest in human KM12 cells assessed as accumulation of cells at greater G1 phase at 250 nM measured after 48 hrs by AnnexinV-FITC/PI staining based flowcytometry method relative to control. It counts as functional.
Data set [13] addresses Cyclin-dependent kinase 2 (Homo sapiens) (UniProt P24941). The data set is described as follows: Inhibition of recombinant His-tagged human full length CDK2 expressed in baculovirus expression system at 1 uM measured by select screen assay relative to control. The gist of the method:
as §1

Data set [14] in a line: MRT in Sprague dawley rat at 1 mg/kg, iv. It is filed as ADME, organism-based. The conditions noted are these: in vivo. The gist of the method: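 Male-unspecified SD rats, n = 3 per group, single i.v. dose 1 mg/kg or oral 3 mg/kg. Blood drawn into heparin tubes at set times, centrifuged at 4 °C, plasma quantified by LC-MS/MS; noncompartmental parameters fitted.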
The target of data set [15] is Serine/threonine-protein kinase PLK4 (Homo sapiens) (UniProt O00444). The data set is described as follows: Inhibition of recombinant GST-tagged human PLK4 expressed in baculovirus expression system at 1 uM measured by select screen assay relative to control. The essentials: as §1
Chain of Serine/threonine-protein kinase PLK4 (Homo sapiens) (O00444 whole entry): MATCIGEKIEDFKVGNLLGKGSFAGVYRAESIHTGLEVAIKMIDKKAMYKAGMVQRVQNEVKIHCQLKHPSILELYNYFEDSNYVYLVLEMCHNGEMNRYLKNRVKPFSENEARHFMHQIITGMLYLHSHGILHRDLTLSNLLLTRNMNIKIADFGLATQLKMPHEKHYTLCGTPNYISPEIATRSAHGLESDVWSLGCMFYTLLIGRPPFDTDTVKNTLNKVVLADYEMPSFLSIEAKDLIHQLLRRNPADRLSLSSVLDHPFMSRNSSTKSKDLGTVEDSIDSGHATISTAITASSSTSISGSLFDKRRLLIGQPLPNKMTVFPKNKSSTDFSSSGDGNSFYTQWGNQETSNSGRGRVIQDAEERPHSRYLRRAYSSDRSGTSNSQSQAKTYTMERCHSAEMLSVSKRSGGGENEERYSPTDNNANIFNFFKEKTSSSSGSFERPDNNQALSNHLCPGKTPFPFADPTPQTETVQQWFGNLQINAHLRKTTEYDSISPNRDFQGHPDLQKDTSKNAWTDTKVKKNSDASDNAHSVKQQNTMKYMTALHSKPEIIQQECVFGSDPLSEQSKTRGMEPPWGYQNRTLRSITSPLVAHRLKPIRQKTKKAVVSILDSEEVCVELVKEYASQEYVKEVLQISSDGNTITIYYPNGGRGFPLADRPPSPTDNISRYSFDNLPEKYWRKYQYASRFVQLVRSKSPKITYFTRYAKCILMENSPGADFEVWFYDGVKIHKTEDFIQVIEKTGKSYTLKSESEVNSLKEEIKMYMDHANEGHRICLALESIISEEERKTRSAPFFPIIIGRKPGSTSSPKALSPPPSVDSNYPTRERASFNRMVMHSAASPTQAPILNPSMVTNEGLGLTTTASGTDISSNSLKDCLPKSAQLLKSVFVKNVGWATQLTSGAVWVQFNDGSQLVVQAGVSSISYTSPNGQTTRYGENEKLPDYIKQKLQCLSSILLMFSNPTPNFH
Data set [16] in a line: Half life in Sprague dawley rat at 3 mg/kg, po. It counts as ADME, organism-based. The conditions noted are these: in vivo. The gist of the method:
(§4)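 Blood was collected into heparin tubes at specified time points and centrifuged at once (4 °C, 4000 rpm, 20 min). Plasma levels were quantified by LC-MS/MS. Parameters came from noncompartmental analysis.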

The nature of data set [17]: Clearance in human microsomes assessed as half life at 100 uM measured after 60 mins by LC-MS/MS analysis. It counts as ADME, Liver, Microsome. The essentials:
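Pooled human liver microsomes were diluted to 0.59 mg/mL (working solution) in 100 mM potassium phosphate buffer and pre-warmed at 37 °C. Compound was added from a 100 µM working solution, with NADPH cofactor prepared in 10 mM MgCl2. Incubation ran at 37 °C for 60 min. Aliquots were quenched at 5, 15, 30, 45 and 60 min. A control without NADPH was run in buffer. Samples were analysed by LC-MS/MS.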

In data set [18] the target is High affinity nerve growth factor receptor (Homo sapiens, UniProt P04629). In words: Inhibition of N-terminal GST-tagged human TRKA (436 to 790 residues) expressed in baculovirus infected Sf21 cells using TK as substrate in presence of ATP measured after 30 mins by HTRF assay. On the technique in general: In TR-FRET formats the signal depends on donor and acceptor labels being close together.
Chain of High affinity nerve growth factor receptor (P04629 whole entry, the tested form may be a part): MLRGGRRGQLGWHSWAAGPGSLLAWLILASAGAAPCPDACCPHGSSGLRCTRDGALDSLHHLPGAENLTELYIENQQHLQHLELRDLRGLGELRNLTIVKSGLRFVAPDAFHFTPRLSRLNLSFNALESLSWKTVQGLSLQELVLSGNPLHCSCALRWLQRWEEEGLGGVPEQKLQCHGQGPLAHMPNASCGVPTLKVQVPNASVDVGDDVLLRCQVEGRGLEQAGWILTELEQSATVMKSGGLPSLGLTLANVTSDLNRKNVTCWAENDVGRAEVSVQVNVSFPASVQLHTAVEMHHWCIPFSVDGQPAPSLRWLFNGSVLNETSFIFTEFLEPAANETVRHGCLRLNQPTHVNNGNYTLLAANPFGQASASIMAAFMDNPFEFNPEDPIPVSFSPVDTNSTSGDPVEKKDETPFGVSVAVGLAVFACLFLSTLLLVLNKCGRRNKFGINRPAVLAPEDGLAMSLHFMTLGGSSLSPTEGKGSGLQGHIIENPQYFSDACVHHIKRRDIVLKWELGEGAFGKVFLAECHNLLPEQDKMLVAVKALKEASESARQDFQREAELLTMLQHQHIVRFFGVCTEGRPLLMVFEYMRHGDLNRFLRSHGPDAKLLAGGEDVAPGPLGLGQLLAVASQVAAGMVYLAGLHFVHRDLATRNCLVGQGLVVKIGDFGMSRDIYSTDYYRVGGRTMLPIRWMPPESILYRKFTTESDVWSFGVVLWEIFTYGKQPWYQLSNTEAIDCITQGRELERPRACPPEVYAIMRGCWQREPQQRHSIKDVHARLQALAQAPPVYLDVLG

A further data set has as its target CYP3A4 (Homo sapiens, UniProt P08684). The data set is described as follows: Inhibition of CYP3A4 in human liver microsomes at 10 uM preincubated for 10 mins followed by addition of NADPH and measured after 15 mins by LC-MS/MS analysis. It counts as ADME. The gist of the method: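 Pooled human liver microsomes (0.253 mg/mL) with test compound at 10 µM and probe substrates: phenacetin (CYP1A2), diclofenac (CYP2C9), S-mephenytoin (CYP2C19), dextromethorphan (CYP2D6), midazolam (CYP3A4). 10 min preincubation at 37 °C, NADPH-regenerating system added, 15 min at 37 °C. Stopped with cold acetonitrile containing tolbutamide/labetalol internal standards, centrifuged, supernatant read by LC-MS/MS; % inhibition.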

In data set [19] the test system is KM12. In words: Induction of apoptosis in human KM12 cells assessed as early apoptotic cells at 125 nM measured after 48 hrs by AnnexinV-FITC/PI staining based flowcytometry assay relative to control. It counts as functional. The gist of the method:
as §3

The test system of data set [20] is KM12. The data set is described as follows: Cell cycle arrest in human KM12 cells assessed as accumulation of cells at G2 phase at 500 nM measured after 48 hrs by AnnexinV-FITC/PI staining based flowcytometry method relative to control. It counts as functional.
Data set [21] is described as follows: AUC (last) in Sprague dawley rat at 3 mg/kg, po. More on the design: time 0 - last, route oral, dose 3 mg/kg. The conditions noted are these: in vivo. It counts as ADME, organism-based. The essentials: as §4

Chain of CYP3A4 (P08684 whole entry): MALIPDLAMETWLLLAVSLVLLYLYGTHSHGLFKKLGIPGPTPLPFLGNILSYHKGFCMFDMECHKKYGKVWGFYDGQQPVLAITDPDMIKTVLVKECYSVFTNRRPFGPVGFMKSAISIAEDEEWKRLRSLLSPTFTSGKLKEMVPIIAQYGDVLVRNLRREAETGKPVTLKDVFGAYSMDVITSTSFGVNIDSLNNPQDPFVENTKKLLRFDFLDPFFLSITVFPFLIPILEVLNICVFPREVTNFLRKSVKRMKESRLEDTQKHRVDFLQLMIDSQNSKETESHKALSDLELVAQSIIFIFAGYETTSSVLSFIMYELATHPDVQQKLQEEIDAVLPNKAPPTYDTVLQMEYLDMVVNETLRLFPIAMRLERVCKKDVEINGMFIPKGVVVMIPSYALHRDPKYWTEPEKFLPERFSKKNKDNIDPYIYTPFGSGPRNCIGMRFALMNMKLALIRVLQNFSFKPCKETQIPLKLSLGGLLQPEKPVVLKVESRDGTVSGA

Consider `CN1CCN(c2ccc(C(=O)Nc3n[nH]c4c3CN(Cc3cc(F)cc(F)c3)C4(C)C)cc2)CC1`, for which the Activity with KM12 [1] was determined as 9.26%; in the data set on KM12 [5], 15.8%; with KM12 [7] it was 0.06%; in the data set on KM12 [8] it was 5.86%; in the data set with KM12 [9], 39.1%; with KM12 [12], 1.26%. Further, the results for the Activity in the data set on KM12 [19] and in the data set with KM12 [20] were 18.15% and 8.75%, respectively. Also, the remaining at 1 h, 100 µM in data set [2] came out at 22.4%. Moreover, the remaining at 10 min in data set [3] was 96.8%. The inhibition in data set [4] was 1%; in data set [6], 3%; in data set [13] it was 3%; in data set [15], 0%. In addition, the IC50 with THLE-2 is over 100000 nM; in the data set with KM12 [10], 82 nM; in data set [18], 17 nM. Further, the viability at 1 µM with KM12 [11] was 23.7%. Further, the MRT in [14] was found to be 1.85 h. In addition, the half-life in [16] was 1.89 h. Moreover, the microsomal CLint at 100 µM in data set [17] is 46.8 µL/min/mg. On CYP3A4, this compound came in with an inhibition at 0.25 h, 10 µM of 6.4%. The same compound returned an AUC(0-t) in data set [21] of 2700 ng·h/mL.

A word on the inhibition: it is the drop in the measured response relative to a control, in per cent. As a reminder, the IC50 is the concentration that gives 50% inhibition. For orientation: MRT means the average time that molecules of a dose stay in the body. Broadly, the half-life is the time in which the quantity being followed falls by half. High values mean slow decline, low ones rapid decline. One may read the microsomal CLint as the rate of metabolic loss divided by the concentration. A word on the AUC(0-t): it is exposure summed from dosing to a finite time, without extrapolation to infinity. The low end stands for less exposure, the high end for more exposure.
